# XBP1 UPR activ = activators of adaptive arm of unfolded protein response (XBP1); AID 463104; 330,000 tested, 0.33% active; CHO-XBP1 luciferase reporter, IRE1-XBP1 UPR activation, luminescence; percent of tunicamycin response, DMSO as zero; activation, % at 20 µM;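 active means versus positive control, 20 µM dose yields 30% or more activation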;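 further: 100% = tunicamycin at 10 µg/mL and 0% = DMSO only wells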
#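 Material – CHO cell line with stable XBP1 luciferase reporter · Buffer or medium – F12 plus 10% FBS · Compound – single point, 20 µM final compound, 1% DMSO · Schedule – 16-18 h cell attachment at 37 °C, then 6 h compound exposure · Signal – Steady-Glo luminescence read · Benchmarks – high control tunicamycin 10 µg/mL final, low control DMSO vehicle only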
# UPR CHOP act = apoptotic UPR (CHOP) activation; CHO-CHOP luciferase reporter, luminescence; percent of tunicamycin response over DMSO baseline; activation, % at 10 µM; 330,000 tested, 0.34% active; AID 449763;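 active means at 10 µM dose, activation of 40% or more, normalized to positive control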;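 further: 100% = tunicamycin at 10 µg/mL and 0% = DMSO alone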
#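 Assay system: CHO-CHOP cells, stable luciferase reporter of PERK-eIF2a-CHOP signalling / Buffer or medium: F12 plus 10% serum / Compound dosing: one dose, 10 µM in 0.5% DMSO / Times: 6 h compound treatment, 37 °C / Technique: luciferase luminescence / Read-out: % reporter activation, DMSO baseline versus tunicamycin full activation / Benchmarks: tunicamycin and DMSO controls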
# PvdQ inh = blocks Pseudomonas aeruginosa PvdQ acylase activity | purified PvdQ acylase, fluorescence plate reader | AID 488965 | inhibition, % at 10 µM | 340,000 tested, 0.063% active; in the data active means inhibition above about 30%, passing the limit was not always enough;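 further: 0% = vehicle neutral wells and 100% = reference inhibitor wells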
# CHOP inh = CHOP inhibition in unfolded protein response. CHO-K1 CHOP-promoter luciferase, tunicamycin-induced, 15-18 h. inhibition, % at 10 µM. 220,000 tested, 3.8% active. AID 2732;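 active means compounds that reduced the stress-induced luciferase reporter signal by more than about 70% of percent inhibition, limit read from the data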;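 further: 0% = tunicamycin plus vehicle and 100% = wells without tunicamycin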
# CHOP confirm = confirmation of CHOP induction inhibitors; 2,100 tested, 45% active; shares compounds with CHOP inh; inhibition, % at 10 µM; CHO-CHOP promoter luciferase reporter, tunicamycin-induced, luminescence;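 active means mean of three repeat readings of reporter signal inhibition above a set limit, cut at about 70% in these data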;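 further: 0% = tunicamycin plus vehicle and 100% = wells lacking tunicamycin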
# An asterisk follows results filed as active; . = no result shown. This excerpt belongs to a sample that is enriched for hits.
SMILES,XBP1 UPR activ,UPR CHOP act,PvdQ inh,CHOP inh,CHOP confirm
Cc1ccc(S(=O)(=O)Nc2nc3ccccc3nc2NCc2ccc3c(c2)OCO3)cc1C,1,0,-15,11,.
COc1ccc(/C=C(\C#N)c2nc3ccc(C)cc3[nH]2)cc1Oc1ccc(C(F)(F)F)cc1[N+](=O)[O-],14,9,-6,102*,58
O=c1nc(Nc2ccc(OCc3ccccc3)cc2)sc2ncccc12,0,-1,-4,102*,-24
CCCNC(=O)c1nnsc1S(=O)(=O)c1ccc(Cl)cc1,-9,-5,11,108*,141*
CC(c1ccco1)N(C(=O)c1ccccc1NS(=O)(=O)c1ccc(Cl)c([N+](=O)[O-])c1)c1ccccn1 (centres undefined),-1,6,-6,-36,.
CC1CCN(C(=O)/C(=C/c2ccccc2Cl)c2ccccc2)CC1,-2,0,-13,101*,88*
CCOC(=O)c1c(N2C(=O)C=CC2=O)sc(C)c1C,-3,36,-15,109*,7
O=C(CCN1C(=O)NC2(CCCC2)C1=O)Nc1ccc(-c2nc3ccccc3s2)cc1,-3,-2,-13,.,.
CC(C)OCCCNCC(O)c1ccccc1 (centres undefined),-1,5,3,11,.
CCOc1ccc(/C(=N\O)C(C)NO)cc1 (centres undefined),0,0,1,104*,2
CNc1oc(-c2ccc(C)cc2)nc1P(=O)(c1ccccc1)c1ccccc1,2,1,-2,107*,43
Cc1csc(NC(=O)C2CCN(S(=O)(=O)c3ccc4c(c3)oc(=O)n4C)CC2)n1,-4,1,-19,52,.
O=C(Nc1ccc(Cl)cc1)c1cncs1,1,4,2,.,.
Nc1c(C(=O)Nc2ccccc2)c2nc3ccccc3nc2n1CCCN1CCOCC1,1,4,14,100*,39
Cc1ccc(NC(=O)/C=C/c2ccc(S(=O)(=O)N3CCOCC3)cc2)cc1S(=O)(=O)N(C)C,.,.,-11,.,.
Cc1cccc(-c2onc3ccc(C4(C)OCCO4)cc23)c1,-1,3,-1,106*,32
CCC(C)(C)NC(=O)C(c1cccn1C)N(Cc1ccc(OC)cc1)C(=O)Cn1nnc2ccccc21 (centres undefined),0,4,-12,103*,59
O=C(CCSCc1ccc(Cl)cc1)NCc1cccnc1,0,2,-11,-1,.
COCc1cc(C)nc(SCC(=O)Nc2cccc(C)c2C)c1C#N,-4,2,-15,32,.
COc1ccc(CC2(CO)CCN(CC3=Cc4cc(Cl)ccc4OC3)CC2)cc1,-1,6,-13,102*,105*
CCN(CC)c1ccc(NC(=O)Nc2ccccc2C(F)(F)F)cc1,3,2,-17,38,.
Cc1ccc(C)c(NC(=S)NC(NC(=O)/C=C/c2ccccc2)C(Cl)(Cl)Cl)c1 (centres undefined),14,24,-13,107*,92*
Cc1ccccc1C(OCCN(C(C)C)C(C)C)c1ccccc1 (centres undefined),0,1,8,-12,.
O=C1C2Sc3[nH]c(=O)sc3C(c3cc([N+](=O)[O-])ccc3O)C2C(=O)N1c1ccccc1 (centres undefined),-2,0,-7,-1,.
CCOc1ccc(OCc2ccc(C(=O)N3N=C(C(F)F)CC3(O)C(F)F)o2)cc1 (centres undefined),-4,1,10,99*,-11
SMILES,XBP1 UPR activ,UPR CHOP act,PvdQ inh,CHOP inh,CHOP confirm
Cc1cccc2c1NC(=O)/C2=C\C(=O)c1cccs1,8,29,-15,110*,-48
CSc1ncccc1C(=O)NC1CCCCCCC1,-2,3,14,.,.
O=C(c1ccc(Cl)cc1)c1c[nH]c(C(=O)NNc2cccc(Cl)n2)c1,7,-1,5,100*,96*
CCOc1cc(/C=C2\COc3ccccc3C2=O)cc(Br)c1OCC(=O)N(C)C,-2,11,-7,.,.
Cc1ccc(-n2c(=O)c3ccc(C(=O)NCc4ccco4)cc3n(Cc3ccccc3C#N)c2=O)cc1,-3,-3,8,6,.
Cc1ccc(Sc2ccc(NC(=O)c3ccc(S(C)(=O)=O)cc3Cl)cc2)cc1,1,1,-19,98*,65
Cc1ccccc1Oc1cc(-n2ncc(Cl)c(Cl)c2=O)ncn1,.,.,-10,108*,119*
COc1c(C)cc(Br)cc1C(=O)Nc1ccc(S(N)(=O)=O)cc1,-2,0,-7,13,.
COc1cc(C(=O)NCc2nnc(SCC(=O)N3CCCCCC3)o2)cc(OC)c1OC,-8,-1,4,.,.
C[C@H]1CN([C@@H](C)CO)C(=O)c2cccc(NC(=O)Nc3ccc(C(F)(F)F)cc3)c2O[C@@H]1CN(C)C(=O)Nc1ccc(F)cc1,6,5,-10,.,.
O=C(Nc1ccc2c(c1)OCO2)N1CCN(c2ccccc2)CC1,-2,1,-3,-5,.
Cc1cc(=O)[nH]c(SCc2cccc3cccnc23)n1,-2,-1,-14,63,.
Cc1nn(C(C)C(=O)NNC(=S)Nc2ccc(F)cc2)c(C)c1[N+](=O)[O-] (centres undefined),-2,-2,-1,18,.
O=C(NCc1ccccc1)c1cccc(COc2ccc3c(c2)CCC3)c1,-4,-4,-9,56,.
O=C(CCCC(=O)NN=Cc1ccc(Cl)cc1Cl)NN=Cc1ccc(Cl)cc1Cl,.,.,4,.,.
CCCS(=O)(=O)Nc1ccc(-c2ccc3nnc(C)n3n2)cc1,.,.,.,-4,.
Cc1ccc(OCC(=O)N2N=C(C(F)(F)F)CC2(O)C(C)(C)C)cc1C (centres undefined),-1,-2,-10,103*,116*
C=CCSc1ncc(-c2ccccc2)cn1,0,6,0,-10,.
Cc1onc(-c2ccccc2)c1C(=O)n1nnc2ccccc21,-3,0,-16,-43,.
CCCCOc1ccc(/C(O)=C2/C(=O)C(=O)N(Cc3cccnc3)C2c2ccncc2)c(C)c1 (centres undefined),1,2,-4,20,.
O=C(Nc1ccccc1)C1=C(c2ccccc2)S(=O)(=O)CCS1(=O)=O,.,.,-9,108*,110*
COc1ccc(/C=N/NC(=O)c2nc(Cl)c(Cl)c(N)c2Cl)cc1COc1ccc(F)cc1F,6,3,-18,100*,36
CC1CCC(C(C)C)C(OC(=O)CSc2nccc(=O)[nH]2)C1 (centres undefined),-2,-2,-3,17,.
CC(C)CCn1c(N2CCN(c3cccc(Cl)c3)CC2)nc2c1c(=O)[nH]c(=O)n2C,5,5,-15,106*,66
C=CCn1c(CCNC(=O)c2ccc(Cl)c(Cl)c2)nnc1SCCOc1ccc(OC)cc1,-2,5,-12,97*,81*
Cc1c(CN2CCC(CO)(CCOc3ccccc3)CC2)[nH]c2c(Cl)cccc12,22,2,-3,105*,71*

# From PubChem
